From ChEMBL document CHEMBL3091291, “Synthesis and pharmacological characterization of benzenesulfonamides as dual species inhibitors of human and murine mPGES-1” (Bioorg Med Chem, 2013)

Experiments:
[1] = target: T1, Polyunsaturated fatty acid 5-lipoxygenase (Homo sapiens) (UniProt P09917); experiment: Inhibition of calcium ionophore (A23187)-stimulated human 5-LO assessed as reduction of 5(S)-HETE production by measuring remaining activity at 100 uM preincubated for 15 mins followed by calcium ionophore (A23187) addition measured after 15 mins by LC-MS/MS analysis
T1 sequence (whole entry): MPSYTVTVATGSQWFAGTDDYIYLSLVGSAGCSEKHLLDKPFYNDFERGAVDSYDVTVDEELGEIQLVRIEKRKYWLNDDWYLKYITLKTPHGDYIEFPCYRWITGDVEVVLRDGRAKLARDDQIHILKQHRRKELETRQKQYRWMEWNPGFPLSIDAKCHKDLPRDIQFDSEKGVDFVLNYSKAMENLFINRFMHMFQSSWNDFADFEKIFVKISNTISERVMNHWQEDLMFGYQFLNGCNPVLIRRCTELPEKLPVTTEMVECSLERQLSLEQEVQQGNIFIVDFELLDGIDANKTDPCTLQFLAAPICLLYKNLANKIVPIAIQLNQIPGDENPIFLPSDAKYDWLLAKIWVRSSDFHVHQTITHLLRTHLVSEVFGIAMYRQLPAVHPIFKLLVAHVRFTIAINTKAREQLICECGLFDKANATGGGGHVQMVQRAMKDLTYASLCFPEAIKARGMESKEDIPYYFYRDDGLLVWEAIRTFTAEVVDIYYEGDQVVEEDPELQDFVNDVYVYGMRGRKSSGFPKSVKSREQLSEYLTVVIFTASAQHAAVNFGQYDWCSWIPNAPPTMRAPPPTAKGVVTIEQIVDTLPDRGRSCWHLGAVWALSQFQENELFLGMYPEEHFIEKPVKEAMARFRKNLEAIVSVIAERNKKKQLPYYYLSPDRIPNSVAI
Summary of the method: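 Heparinized human whole blood (500 µL) preincubated with compound 15 min at 37 °C, then stimulated with 20 µM calcium ionophore A23187 in autologous plasma for 15 min at 37 °C. Plasma spiked with deuterated LTB₄ and HETE internal standards, extracted into ethyl acetate, analysed by LC–MS/MS. Inhibition scored when a level fell by 33% or more versus control.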

[2] = target: Prostaglandin G/H synthase 1 (Homo sapiens) (UniProt P23219); experiment: Inhibition of COX1 in human whole blood assessed as reduction in PGD2 production by measuring remaining activity at 100 uM after 1 hr by LC-MS/MS analysis
HeLa = experiment: Cytotoxicity against IL-1beta/TNFalpha-stimulated human HeLa cells assessed as cell viability up to 10 uM after 24 hrs by WST-1 assay; format: cell-based
Summary of the method: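 HeLa cells seeded at 3 × 10³ per well in medium with 10% FCS, grown 24 h at 37 °C, then stimulated with IL-1b (1 ng/mL) + TNFa (5 ng/mL) and treated at the same time with compound (1, 10, 100 µM) or DMSO for 24 h. WST-1 reagent then added for 90–150 min; absorbance read at 450 nm against 620 nm reference.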

Chain of Prostaglandin G/H synthase 1 (Homo sapiens) (P23219 whole entry): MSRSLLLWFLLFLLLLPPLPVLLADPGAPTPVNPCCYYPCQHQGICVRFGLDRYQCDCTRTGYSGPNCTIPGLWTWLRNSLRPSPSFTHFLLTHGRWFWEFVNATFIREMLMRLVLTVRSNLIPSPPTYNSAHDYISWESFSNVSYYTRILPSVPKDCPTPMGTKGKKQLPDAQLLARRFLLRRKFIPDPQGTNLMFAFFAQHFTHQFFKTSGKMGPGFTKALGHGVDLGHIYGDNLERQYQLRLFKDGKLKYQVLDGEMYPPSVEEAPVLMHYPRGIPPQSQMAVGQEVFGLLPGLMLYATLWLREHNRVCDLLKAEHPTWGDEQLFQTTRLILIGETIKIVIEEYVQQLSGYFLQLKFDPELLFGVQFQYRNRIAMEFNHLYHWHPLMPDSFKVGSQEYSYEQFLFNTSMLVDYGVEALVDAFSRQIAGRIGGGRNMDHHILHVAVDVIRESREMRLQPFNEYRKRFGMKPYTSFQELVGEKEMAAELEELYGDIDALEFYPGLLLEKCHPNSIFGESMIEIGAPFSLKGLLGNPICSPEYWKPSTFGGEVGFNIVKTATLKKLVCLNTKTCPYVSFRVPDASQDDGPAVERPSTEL

Activity [1] | Activity [2] | Structure (SMILES) | Activity (HeLa)
98.7% | 61.5% | O=C(O)c1ccc(S(=O)(=O)N(Cc2ccccc2)Cc2ccc(Oc3ccccc3)cc2)cc1 | Non-toxic
125% | 48.5% | O=C(O)c1ccc(S(=O)(=O)N(Cc2ccccc2)c2ccc(Oc3ccccc3)cc2)cc1 | Non-toxic
56.2% | 109% | O=C(O)c1ccc(S(=O)(=O)N(Cc2ccccc2)Cc2ccc(Nc3ccccc3)cc2)cc1 | Non-toxic
65.6% | 110% | COc1ccc(CN(CC2CCCCC2)S(=O)(=O)c2ccc(C(=O)O)cc2)cc1 | Non-toxic
120% | 89.2% | COc1ccc(CN(Cc2ccccc2)S(=O)(=O)c2ccc(C(=O)O)cc2)cc1 | Non-toxic
